Experiments:
[1] = test system: Human betaherpesvirus 5; experiment: In vitro antiviral activity against human cytomegalovirus by plaque method.; type: functional, organism-based
Summary of the method: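 HCMV plaque reduction assay; result given as IC50 (concentration reducing plaque number by 50%). Averages from two or four experiments, some from a single experiment; highest concentration tested 100.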

[2] = test system: Human alphaherpesvirus 1; experiment: Antiviral activity against herpes simplex virus type 1(HSV-1) ELISA method; type: functional, organism-based
[3] = test system: HFF; experiment: Visual cytotoxicity scored on HFF cells at the time of HCMV plaque enumeration.; type: functional, cell-based, Homo sapiens
Summary of the method: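 Stationary HFF cells not affected by the plaque-assay virus examined microscopically for cytotoxicity, scored at the time HCMV plaques were counted. Top concentration tested 100; averages of two or four experiments, some single.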

[4] = test system: KB; experiment: In vitro inhibition of KB cell proliferation.; type: functional, cell-based, Homo sapiens
Summary of the method: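 KB cells grown over two population doublings of untreated controls with compound; proliferation quantified by crystal violet staining and spectrophotometric reading of dye eluted from stained cells. Values are IC50s averaged from two or four experiments, some from a single experiment.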

[5] = test system: Human betaherpesvirus 5; experiment: In vitro antiviral activity against human cytomegalovirus by yield reduction assay.; type: functional
Summary of the method: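 HCMV yield reduction assay; result given as IC90. Averages from two or four experiments, some single; highest concentration tested 100.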

[6] = test system: L1210; experiment: Inhibition of L1210 murine leukemic cells proliferation in vitro; type: functional, cell-based, Mus musculus
Summary of the method: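 L1210 murine leukemia cells grown with compound; cell counts taken at 0, 48 and 96 h. Where growth rate in treated cultures fell during the run, the 48–96 h rate was used.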

Compound	IC50 ([1]; Human betaherpesvirus 5)	IC50 ([2]; Human alphaherpesvirus 1)	IC50 ([3]; Homo sapiens, HFF)	IC50 ([4]; Homo sapiens, KB)	IC90 ([5]; Human betaherpesvirus 5)	IC50 ([6]; Mus musculus, L1210)	IC50 [1]	IC50 [2]	IC50 ([3]; hff)	IC50 ([4]; kb)	IC90 [5]	IC50 ([6]; l1210)
N#Cc1cn(C2C=CC(CO)O2)c2ncnc(N)c12 (stereo not given)	5.1 µM	41 µM	> 100 µM	176 µM	> 100 µM							
NC(=S)c1cn(C2CCC(CO)O2)c2ncnc(N)c12 (stereo not given)	2.5 µM	6 µM	29 µM	11 µM	12 µM	24 µM						
N#Cc1cn(C2OC(CO)CC2O)c2ncnc(N)c12 (stereo not given)	0.4 µM	2.6 µM	3 µM	4 µM	1.4 µM	0.1 µM						
NC(=S)c1cn(C2OC(CO)CC2O)c2ncnc(N)c12 (stereo not given)	0.5 µM	58 µM	2.1 µM	3 µM	3 µM	0.6 µM						
NC(=S)c1cn([C@@H]2O[C@H](CO)[C@@H](O)[C@H]2O)c2ncnc(N)c12	0.4 µM		0.32 µM	0.03 µM	0.1 µM	0.03 µM						
NC(=S)c1cn([C@@H]2O[C@H](CO)[C@H](O)[C@H]2O)c2ncnc(N)c12	0.6 µM	1.9 µM	0.6 µM	1 µM	0.4 µM	0.5 µM						
N#Cc1cn([C@@H]2O[C@H](CO)[C@@H](O)[C@@H]2N)c2ncnc(N)c12		320 µM	> 100 µM		110 µM	100 µM						
NC(=S)c1cn([C@H]2C[C@H](O)[C@@H](CO)O2)c2ncnc(N)c12	5.7 µM	8.2 µM	41 µM	7 µM	15 µM	3.9 µM						
N#Cc1cn([C@H]2C[C@H](O)[C@@H](CO)O2)c2ncnc(N)c12	35 µM	4.5 µM	66 µM	25 µM	13 µM	80 µM						
N=C(S)c1cn([C@@H]2O[C@H](CO)[C@@H](O)[C@@H]2N)c2ncnc(N)c12	1.6 µM	28 µM	73 µM	2.5 µM	41 µM	2 µM						
NC(=S)c1cn([C@@H]2O[C@H](CO)[C@@H](O)[C@@H]2O)c2ncnc(N)c12	0.9 µM	4.7 µM	29 µM	2 µM	1.9 µM	5 µM						
NC(=S)c1cn(C2C=CC(CO)O2)c2ncnc(N)c12 (stereo not given)	2.7 µM	14 µM	18 µM	5 µM	5 µM	3 µM						
N#Cc1cn(C2CCC(CO)O2)c2ncnc(N)c12 (stereo not given)	19 µM	21 µM	> 100 µM	88 µM	90 µM							
C[C@H]1OC(n2cc(C(=N)S)c3c(N)ncnc32)[C@H](O)[C@@H]1O (stereo not given in full)	3.1 µM		3.2 µM	0.5 µM		3 µM						
N#Cc1cn([C@@H]2O[C@H](CO)[C@@H](O)[C@H]2O)c2ncnc(N)c12 (stereo in doubt; 2) [TOYOCAMYCIN]							0.3 µM	0.4 µM	0.3 µM	0.1 µM	0.3 µM	0.1 µM
N#Cc1cn([C@@H]2O[C@H](CO)[C@@H](O)[C@H]2O)c2ncnc(N)c12 (stereo in doubt; 6) [TOYOCAMYCIN]										17 µM	14 µM	
N#Cc1cn([C@@H]2O[C@H](CO)[C@@H](O)[C@H]2O)c2ncnc(N)c12 (stereo in doubt; A) [TOYOCAMYCIN]							0.1 µM		0.03 µM			
Nc1nc2c(ncn2COC(CO)CO)c(=O)[nH]1 [GANCICLOVIR]			> 100 µM	> 100 µM	1.8 µM							

From ChEMBL document CHEMBL1128465, “Synthesis and evaluation of certain thiosangivamycin analogs as potential inhibitors of cell proliferation and human cytomegalovirus” (J Med Chem, 1995)
